# High-throughput results as filed in PubChem.
# Most compounds without a hit are left out; they make up all but 4.8% or so of the library.
# Calb FLC = C. albicans growth modulation with fluconazole | C. albicans CaCi-2 (fluconazole-resistant clinical isolate) + fluconazole, Alamar Blue growth, 48 h | growth inhibition, % (test concentration not listed) | 300,000 tested, 0.57% active | AID 1979;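 active = growth inhibition above about 58% in most replicates, limit read from the data, passing the limit was not always enough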;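 also: all wells also contain fluconazole at 8 µg/ml as a sub-toxic cotreatment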
# ALR H2O2 inh = human ALR oxidase inhibition via reduced H2O2; 290,000 tested, 3.8% active; inhibition, % (concentration not given with the values); P55789; AID 485317; purified ALR, DTT oxidation, H2O2 HRP-luminol luminescence;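 active = mean replicate inhibition above about 79%, with every replicate also reaching it, limit read from the data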
# Target sequence (P55789 whole entry, looked up): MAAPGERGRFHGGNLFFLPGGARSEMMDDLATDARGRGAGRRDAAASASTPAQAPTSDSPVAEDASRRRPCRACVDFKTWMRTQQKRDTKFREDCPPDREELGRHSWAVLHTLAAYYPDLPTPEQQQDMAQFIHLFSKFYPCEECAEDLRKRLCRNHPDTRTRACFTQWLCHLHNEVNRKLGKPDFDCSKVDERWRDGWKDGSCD
# UCH37 inh = human UCH37 deubiquitinating enzyme inhibition. 330,000 tested, 0.33% active. purified proteasome/UCH37, Ub-AMC cleavage fluorescence. AID 588478. inhibition, % (no concentration beside the values);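 active = mean inhibition over replicate wells above about 20%, limit read from the data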
#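 Signal – fluorescence, ex 355 nm, em 460 nm · System – Proteasome-bound UCH37 · Input – 0.15 nM proteasome as dispensed · Timing – 30 min preincubation with enzyme, 25 min cleavage at room temperature · Read-out basis – percent inhibition of cleavage signal versus uninhibited and no-proteasome wells · Medium – Tris-HCl pH 7.4 with ATP-MgCl2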
# NLRP3 yeast inh = NALP3 inhibition in yeast; Yeast reconstituted NLRP3/ASC/caspase-1, beta-gal luminescence, 24 h; inhibition, % at 10 µM; 330,000 tested, 0.39% active;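 active = inhibition of 50% or more; inactive = inhibition below 50%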
# NALP1 inh = inhibitors of NALP1 inflammasome in yeast. S. cerevisiae NALP1/ASC/caspase-1 growth, X-gal OD620, 72 h. inhibition, % at 10 µM. 280,000 tested, 0.61% active; in the data active = inhibition mostly above about 24%, no sharp cut-off; inactive = mostly below about 32%
# ATG4B inhibitor = inhibitors of human ATG4B cysteine protease | 340,000 tested, 0.51% active | ATG4B cleavage of LC3-PLA2, NBD-HPC fluorescence, 1 h | inhibition, % at 8.33 µM; in the data active = inhibition above about 40%
# Target sequence (Q9Y4P1 whole entry, looked up): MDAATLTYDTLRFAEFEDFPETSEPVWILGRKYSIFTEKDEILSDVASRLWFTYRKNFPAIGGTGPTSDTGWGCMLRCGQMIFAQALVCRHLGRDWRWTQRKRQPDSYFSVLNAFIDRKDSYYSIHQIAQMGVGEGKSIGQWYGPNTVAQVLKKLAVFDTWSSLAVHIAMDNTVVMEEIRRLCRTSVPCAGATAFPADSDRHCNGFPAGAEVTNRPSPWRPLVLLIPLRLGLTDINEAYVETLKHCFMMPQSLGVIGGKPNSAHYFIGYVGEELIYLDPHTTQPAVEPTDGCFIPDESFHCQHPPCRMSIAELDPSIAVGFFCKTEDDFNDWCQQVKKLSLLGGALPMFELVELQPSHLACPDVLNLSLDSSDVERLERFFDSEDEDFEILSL
# A number is an active result; i = inactive; nt = no result given.
SMILES,Calb FLC,ALR H2O2 inh,UCH37 inh,NLRP3 yeast inh,NALP1 inh,ATG4B inhibitor
O=C(CS(=O)(=O)c1ccccc1)Nc1nnc(Cc2ccccc2)s1,i,86.7,i,i,i,i
Nc1c(N(CCC2=CCCCC2)C(=O)COc2ccc(F)cc2)c(=O)[nH]c(=O)n1Cc1ccccc1,nt,i,24,i,nt,i
Clc1ccccc1CN1CCN(CCCc2ccccc2)CC1,i,nt,i,nt,22,i
COc1ccccc1NC(=O)CSc1nn2c(=O)c(C)nnc2s1,i,99,i,i,i,i
COc1cccc(NC(=O)CSc2nc3c(sc4ccccc43)c(=O)n2CCN(C)C)c1,i,100,i,i,i,i
COc1cc(SC#N)ccc1N=Cc1c(C)[nH]n(-c2ccc(C)cc2C)c1=O,i,99.1,i,i,nt,i
Cc1cccc(C)c1NC(=O)CN(C)C(=O)CCc1nc2sc3c(c2c(=O)[nH]1)CCCC3,nt,i,i,i,nt,i
O=C(CSCc1ccc([N+](=O)[O-])cc1)NN=Cc1ccncc1,nt,nt,i,nt,nt,nt
CCC(=O)NCCCOc1ccccc1,i,i,i,i,27,i
CC(=O)c1ccc(Nc2cc(C)nc3ccccc23)cc1,i,i,i,i,i,i
COc1cc(/C=C/C(=O)NCc2cccnc2)cc(OC)c1OC,i,i,i,i,i,i
CCOc1cc(C=NNc2nc(-c3ccc(C)cc3)c(NC(C)=O)s2)ccc1O,nt,nt,i,nt,nt,nt
Cc1ccc(C(=O)CSc2cc(C)[nH]c(=O)n2)cc1,i,99,i,i,i,i
Cc1csc(=NC(=S)Nc2ccccc2)n1C,nt,nt,i,nt,nt,nt
O=C(NN=Cc1ccc(Br)o1)c1cccnc1,nt,nt,i,nt,nt,nt
Cc1ccc(S(=O)(=O)Nc2ccc(N3CCOCC3)cc2)cc1,i,i,i,i,i,i
CCOC(=O)C=c1sc(=C(C#N)C(N)=O)n(-c2ccccc2)c1=O,nt,nt,i,nt,nt,nt
CC1CCC(C(=O)c2c(O)c3ccccc3oc2=O)CC1 (stereo not given),108,i,i,i,i,i
Cc1ccc(C=NNC(=O)c2ccc(-n3cccc3)cc2)o1,nt,nt,i,nt,nt,nt
CC(=O)NC(=NOCc1ccc(Br)cc1)c1nonc1NC(C)=O,nt,nt,i,nt,nt,nt
CC(=NNC(=O)CNS(=O)(=O)c1ccccc1)c1ccc(Br)cc1,nt,nt,i,nt,nt,nt
O=C1c2cccnc2C(=O)N1C1CCCCC1,i,i,i,i,i,i
Cc1ccc(S(=O)(=O)c2cc(Nc3ccccc3)ccc2O)cc1,i,100,i,i,nt,i
CN(CCOc1ccccc1)C(=O)CCc1c[nH]c2ccccc12,i,96.0,i,i,i,i
CC(=NNC(=O)c1ccc(F)cc1)c1ccc(N2CCOCC2)cc1,nt,nt,i,nt,nt,nt
SMILES,Calb FLC,ALR H2O2 inh,UCH37 inh,NLRP3 yeast inh,NALP1 inh,ATG4B inhibitor
Cc1n[nH]c(C)c1CCNCc1ccc(OCC(O)CN2CCCCC2)cc1 (stereo not given),70.5,i,i,i,i,i
CCOc1ccc2ccccc2c1C=NNC(=O)c1ccc([N+](=O)[O-])cc1,nt,nt,i,nt,nt,nt
Cc1ccccc1NC(=O)CN1C(=O)S/C(=C\c2cccn2-c2cccc(C(=O)O)c2)C1=O,i,i,i,i,i,i
COc1ccccc1C(=O)NN=C(C)CC(=O)Nc1ccc2c(c1)OCCO2,nt,nt,i,nt,nt,nt
CC(=O)c1c(O)c2ccccc2n(C(C)C)c1=O,i,i,i,i,31,i
Cc1cc(C)cc(NC(=O)CSc2nc3c(c(=O)n2C)SC(C)C3)c1 (stereo not given),i,97,i,i,nt,i
C=CCN1C(=O)C(Cc2ccc(OC)cc2)SC1=NN=Cc1cccs1 (stereo not given),nt,nt,i,nt,nt,nt
CN(C)c1ccc(CN2CCCC(O)C2)cc1 (stereo not given),i,97,i,i,i,i
CN(C)c1ccc(NC(=O)c2cn(-c3ccccc3)nc2-c2cccs2)cc1,i,i,i,i,i,i
COc1ccc(Nc2c3c(nc4ccccc24)CCC3)c(OC)c1,i,99,i,i,i,i
CC(NC(=O)/C(C#N)=C/c1ccc([N+](=O)[O-])o1)c1ccccc1 (stereo not given),i,nt,nt,i,68,i
O=C1CC(c2ccccc2)CC(=NCCO)/C1=C(\O)CCCN1C(=O)c2ccccc2C1=O (stereo not given),64,nt,nt,i,i,i
COc1cc(/C=C(\C#N)C(=O)N2CCc3ccccc32)ccc1O,i,100,i,i,nt,i
O=C(NNc1cccc([N+](=O)[O-])c1)/C(=C\c1cccnc1)NC(=O)c1ccccc1,i,99,i,i,i,i
CCN(CCCNC(=O)c1c(C)cc(=O)oc1C)c1ccccc1,i,99,i,i,i,i
COc1cc2c(cc1OC)-c1cc(Nc3ccc(F)cc3)nc(=O)n1CC2,i,i,i,i,i,i
CON=Cc1ccc(N2CCN(C(=O)c3ccc(C)cc3)CC2)c([N+](=O)[O-])c1,nt,nt,i,nt,nt,nt
CCc1c(C)sc(NC(=O)c2cc(C)on2)c1C#N,i,84.9,i,i,i,i
CCCCN(CCCC)C(=O)C[n+]1cccc(C=NO)c1,nt,nt,i,nt,nt,nt
N#Cc1c(NC(=O)c2cccc(S(=O)(=O)Nc3ccc(C(=O)O)cc3)c2)sc2c1CCCC2,i,89.4,i,i,i,i
COc1ccc(C(=O)NN=C(C)CC(=O)N2CCN(C=O)CC2)cc1,nt,nt,i,nt,nt,nt
FC(F)(F)c1cc(-c2ccco2)nc(NCc2ccccc2)n1,i,98,i,i,i,i
CC1CCCC(C)N1N=Cc1ccc(Cl)cc1 (stereo not given),nt,nt,i,nt,nt,nt
Cc1ccc2cc3cc(C(=O)NCCCN4CCCC4)oc3nc2c1,i,i,i,i,i,i
CCc1cc(C(=O)NNC(=S)Nc2cc(C)ccc2C)cs1,99,i,i,i,i,i
SMILES,Calb FLC,ALR H2O2 inh,UCH37 inh,NLRP3 yeast inh,NALP1 inh,ATG4B inhibitor
O=C(O)c1ccc(C=NN2CCN(c3ccccc3)CC2)cc1,nt,nt,i,nt,nt,nt
CCOC(=O)c1c(-c2ccc(C)cc2)csc1NC(=O)CCN1CC(C)OC(C)C1 (stereo not given),i,97.2,i,i,i,i
CN(Cc1cccnc1)C(=O)c1ccc2nc(Cc3ccccc3F)oc2c1,i,97,i,i,i,i
COc1ccc(Br)cc1C=NNC(=O)C(c1ccncc1)N1CCOCC1 (stereo not given),nt,nt,i,nt,nt,nt
CCOC(=O)N1CCN(c2cc3[nH]c(=S)[nH]c3cc2F)CC1,i,90,i,i,nt,i
O=C(NN=Cc1cccc(OC(=O)c2ccc([N+](=O)[O-])cc2)c1)c1cccnc1,nt,nt,i,nt,nt,nt
COc1ccc(CCn2c(SCCN3CCCCC3)nc3ccccc3c2=O)cc1OC,i,i,i,i,34,i
O=C(COc1ccc(Nc2ccccc2)cc1)Nc1ccncc1,i,90,i,i,nt,i
CCN(CC)S(=O)(=O)c1ccc(NN=Cc2cc(OC)c(OC)cc2OC)nc1,nt,nt,i,nt,nt,nt
COc1ccc(C=NN2CCN(C)CC2)cc1OC,nt,nt,i,nt,nt,nt
COc1ccc(-n2cc(-c3ccccc3)[nH]c2=S)c(OC)c1,i,90.1,i,i,i,i
Cc1ccc(N=C2NC(=O)CS2)cc1,i,i,i,i,i,i
CC1CCCCC1NC(=O)c1ccncc1 (stereo not given),i,i,i,i,i,i
Cc1ccc(S(=O)(=O)NNC(=O)CCC(=O)Nc2ccccc2)cc1,i,i,i,i,i,i
